Experimental data of several laboratories.
Compare with care: the assays were run in different laboratories.
Target: SRSF protein kinase 1 (SRPK1, Homo sapiens, UniProt Q96SB4)

CN(CCCC(F)(F)F)c1nccc(-c2cnn3ncccc23)n1 has a remaining binding of 100% (binding; 1 µM).
With COCCOc1nc(-c2ccc(Cl)nc2)nc2c1CN(C(=O)c1ncn3ccccc13)CC2 the remaining binding was 86% (cell-free assay; competition with immobilised ligand; 0.1 µM).
The remaining binding of Nc1ncc2c(n1)-c1c([nH]c3ccc(C#CC4CC4)cc13)CCCC2 is reported as 87% (binding; competition with immobilised ligand; 1 µM).
For N[C@@H]1CCN(c2nccc(-c3cnn4ncccc34)n2)C1, the remaining binding was 92% (binding; 1 µM).
O=C(NCCCN1CCOCC1)c1ccc(Nc2nccc(-c3cc4ccccc4s3)n2)cc1 gave a remaining binding of 100% (binding; competition with immobilised ligand; 1 µM).
For CN(C)c1nccc(-c2cnc3ncccn23)n1, the remaining binding was 82% (binding; 1 µM).
COc1cnc(Nc2cccc(S(N)(=O)=O)c2)nc1N1CCN(c2ccccc2)CC1 gave a remaining binding of 65% (binding; competition with immobilised ligand; 1 µM).
With Cc1noc([C@H]2C[C@@H](c3ccc(C(F)(F)F)cc3)CN(C(=O)N3CCS(=O)(=O)C3)C2)n1 the remaining binding was 100% (cell-free assay; competition with immobilised ligand; 1 µM).
For CNC(=O)[C@@H]1CC[C@@H](n2c(-c3ccc4cnccc4c3)nc3ccc(C(=O)NCc4cccc(C(N)=O)c4)cc32)C1, the remaining binding was 79% (binding; competition with immobilised ligand; 1 µM).
O=C(O)[C@H]1[C@H](Cn2nnc3ccccc3c2=O)CC[C@@H]1C(=O)c1ccc(OCCC2CCOCC2)cc1 gave a remaining binding of 79% (cell-free assay; competition with immobilised ligand; 1 µM).
COc1ncc2cc3ccccc3nc2c1C#N has a remaining binding of 96% (cell-free assay; competition with immobilised ligand; 5 µM).
O=C(c1ccc(Nc2ncc(Cl)c(-c3cc4ccccc4s3)n2)cc1)N1CCC(N2CCCC2)CC1 gave a remaining binding of 100% (binding; competition with immobilised ligand; 1 µM).
With CN(C)C(=O)Cn1cc(-c2nc(C3(c4ccc(-c5cnc(N)nc5)cc4)CC3)no2)cn1 the remaining binding was 93% (cell-free assay; competition with immobilised ligand; 1 µM).
F[C@@H]1CCN(c2nccc(-c3cnn4ncccc34)n2)C1 has a remaining binding of 100% (binding; 1 µM).
With Cc1cnc(Nc2ccc(C(=O)N3CCC(N4CCCC4)CC3)cc2)nc1-c1cc2ccccc2s1 the remaining binding was 100% (binding; competition with immobilised ligand; 1 µM).
The remaining binding of O=C(Nc1c[nH]nc1C(=O)NC1CCNCC1)c1cc(F)cc(F)c1 is reported as 100% (binding; competition with immobilised ligand; 1 µM).
The remaining binding of CNC(=O)Nc1ccc2c(c1)[C@@]1(CC2)OC(=O)N(CC(=O)N(Cc2ccc(F)cc2)[C@@H](C)C(F)(F)F)C1=O is reported as 100% (cell-free assay; competition with immobilised ligand; 1 µM).
For CN(c1nccc(-c2cnn3ncccc23)n1)C1CC1, the remaining binding was 88% (binding; 1 µM).
For O=C(O)c1cc(-c2ccc(C3CCNCC3)cc2)c2ccc(-c3ccc(C(F)(F)F)cc3)cc2c1, the remaining binding was 86% (cell-free assay; competition with immobilised ligand; 1 µM).
With CN(C)c1ncc(F)c(-c2cnn3ncccc23)n1 the remaining binding was 95% (binding; 1 µM).
C[C@@H](c1ccc(-n2cnc3c(N)ncnc32)cc1)N1CCc2nn(C)c(Cc3ccccc3)c2C1=O gave a remaining binding of 100% (binding; competition with immobilised ligand; 0.1 µM).
